The campaign covered roughly 310,000 compounds. About 2,800 (0.9%) were called active.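 Rule for the calls: active = B-score of the integrated calcium signal more than 4 SD below the library mean, with starting fluorescence not abnormally high; inactive = the rest.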 Only a selection was taken, and actives are over-represented in it overall.
Experiment: enhancers of RGS4 function in calcium signaling – cell-based, HEK293 M3R inducible RGS4, calcium flux, primary screen (AID 463111);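 for B-score: negative B-score means reduced calcium response which marks RGS4 activation or potentiation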
Details: HEK293 M3R/inducible RGS4, carbachol calcium flux Fluo4, at 10 µM; stronger effect = lower value
Outline: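 Detection: kinetic calcium fluorescence imaging with Fluo4-AM dye, 2 µM / Material: HEK293 cells with stable M3R and inducible RGS4 / Schedule: recording 10 s baseline at 1 Hz, 100 s post-agonist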

B-score, active:
Cc1cccc(C(=O)Nc2ccc(C(=O)/C=C/c3cccs3)cc2)c1 -10.5
CCN1CCN(c2ccc([N+](=O)[O-])cc2C(=O)c2ccc(Cl)cc2)CC1 -7.47
CCCOc1ccc(C(=O)C(CCC(CNCC)C(=O)c2ccc(OCCC)cc2)CNCC)cc1 (stereo not drawn) -8.07
CCCCCC(O)(CCN1CCCCC1)c1ccccc1 (stereo not drawn) -9.9
Cc1cc2oc(=O)cc(CN(C)Cc3ccc(OC(F)F)cc3)c2cc1Cl -7.56
Cn1nc(C(F)(F)F)c(C(=O)Nc2cccc(C(F)(F)F)c2)c1SCc1ccc(Cl)cc1 -10.4
CCC1C=C(c2ccccc2)C=CN=C1N(CC)CC (stereo not drawn) -10.2
CCCCCCCCCCOC(=O)Cn1c(COc2ccc(C)cc2)[n+](C)c2ccccc21 -8.44
c1ccc2c(c1)CSc1sccc1C2=C1CCNCC1 -7.49
COc1cccc(-c2cc3nc4c(c(N5CCC6(CC5)OCCO6)n3n2)CCCC4)c1 -7.88
O=C(c1ccc(-n2cnnn2)cc1)N1CCN(C(c2ccccc2)c2ccccc2)CC1 -7.43
FC(F)(F)c1cccc(-c2nc(COc3ccc(Cl)cc3Cl)no2)c1 -7.64
N/C(Cc1ccc([N+](=O)[O-])cc1)=N\OC(=O)COc1ccc2ccccc2c1 -7.23

B-score, inactive:
Cc1ccc(C)c(-c2nnc(NC(=O)CS(=O)(=O)c3ccccc3)o2)c1
Cc1cnc(C(=O)N2CCCC(N3CCN(c4ccccc4F)CC3)C2)cn1 (stereo not drawn)
O=C(NCc1ccccc1)C1CCCN(c2nc3ccsc3c(=O)s2)C1 (stereo not drawn)
O=C(NC(=O)c1cc(OCC(F)(F)F)ccc1OCC(F)(F)F)Nc1ccccc1
Cc1cc(NC(=O)COC(=O)c2ccc(F)c(S(=O)(=O)N3CCOCC3)c2)no1
O=C1NCC(=O)N(Cc2ccccc2)/C1=C/c1ccccc1
CCC(C)c1ccc(NC(=S)NCc2ccccn2)cc1 (stereo not drawn)
COc1ccc2c(c1)C(NS(=O)(=O)OCC(Cl)(Cl)Cl)CCC2 (stereo not drawn)
OCCC1CN(Cc2ccc3nsnc3c2)CCN1C1CCCCC1 (stereo not drawn)
NC1=NC(c2ccc([N+](=O)[O-])cc2)N(c2ccc(F)cc2)C(N)=N1 (stereo not drawn)
CC(C)=CCCC(C)CN1CCC(n2nccc2NC(=O)c2ccccc2)CC1 (stereo not drawn)
CN(C)C(=O)Cn1c(=O)n(S(=O)(=O)c2ccccc2)c2ccccc21
Cc1cccc(C(=O)Nc2ccc(CC(=O)O)cc2)c1
COc1cccc(CNC(=O)CCC2CCCN(C(=O)c3ccc(F)c(Cl)c3)C2)c1 (stereo not drawn)
CCOC(=O)c1csc(CCNC(=O)c2oc3c(Cl)cc(C)cc3c2C)n1
CC(=O)c1cccc(CN2CCC(CO)(Cc3ccccc3)CC2)c1
CCOC(=O)c1c(NC(=S)Nc2ccccc2)sc2c1CCN(C)C2
C=CCNC(=O)COC(=O)CNC(=O)c1cc(Cl)cc([N+](=O)[O-])c1
COc1cc(NC(=S)NCCSc2ccc(C)cc2)cc(OC)c1
COC(=O)c1cc2nc(-c3ccccc3)cc(C(F)(F)F)n2n1
Cc1ccccc1-c1nc(CS(=O)(=O)CC(=O)N2CCc3ccccc3C2)c(C)o1
COc1ccc(C2=NN(C(=O)CSc3nc(=O)n4ccc(C)cc4n3)C(c3ccc(C)cc3)C2)cc1 (stereo not drawn)
CC1CC(C)CN(CC(=O)N2c3ccccc3CCc3ccccc32)C1 (stereo not drawn)
Cc1ccc(C)c(N2CCN(C(=O)CCCCn3c(=O)[nH]c4ccccc4c3=O)CC2)c1
CCc1cccc(C)c1NS(=O)(=O)c1c(C)nc2sccn2c1=O
COc1ccc(C(=O)Oc2ccc(-c3nnco3)cc2)cc1S(=O)(=O)N1CCOCC1
CC1Cc2ccccc2N1CC(=O)Nc1ccc2c(c1)OC(F)(F)O2 (stereo not drawn)
Cc1ccc(NC(=O)c2oc3ccccc3c2C)c([N+](=O)[O-])c1
CNC(=O)c1[nH]cnc1C(=O)N[C@@H](CC(C)C)C(=O)OCc1ccccc1
Cc1ccc(Cl)c(OCC(=O)NN2CCN(C)CC2)c1
CCn1c(SC)nc(O)c(C(c2ccc(OC)c(O)c2)c2c(O)nc(SC)n(CC)c2=O)c1=O
CCOc1cc(C(=S)N2CCOCC2)ccc1OS(=O)(=O)c1ccc(Br)cc1
COc1cccc(C(=O)Nc2cccnc2)c1OC
CCc1ccc(C(=O)OCC(=O)NCC(F)(F)F)cc1
CN(C)S(=O)(=O)c1cccc(-c2nn(-c3ccccc3)cc2/C=C2\SC(=S)N(CC(=O)O)C2=O)c1
COc1ccc(C(=O)N(C)CC(O)c2ccccc2)cc1OC1CCN(C(C)=O)CC1 (stereo not drawn)
Cc1ccc(-c2nc(CS(=O)(=O)CC(=O)NCc3ccc4c(c3)OCO4)c(C)o2)cc1
CC(=O)C1C(c2cccc(Oc3ccccc3)c2)NC(=O)NC1(O)C(F)(F)F (stereo not drawn)
COc1cc(SC#N)ccc1N=Cc1c(C)[nH]n(-c2ccc(C)cc2)c1=O
O=C(COC(=O)c1cnccn1)Nc1ccc(Cl)cc1C(F)(F)F
CNC(=O)c1ccsc1NC(=O)c1ccc(S(=O)(=O)N2CCOCC2)cc1
O=[N+]([O-])c1ccccc1OCCCCN1CCCCC1
CCC(=O)N1CCCc2ccccc21
CC(C)CNC(=S)NNC(=O)c1ccccc1OC(F)F
CN(C)c1ccc2c(=O)[nH][nH]c(=O)c2c1
Cc1ccccc1CNC(=O)CCC(=O)N1Cc2ccccc2Oc2ncccc21
COc1cc(CN2CCCC(C(=O)c3ccc(SC)cc3)C2)cc(Cl)c1O (stereo not drawn)
COC(=O)c1ccc(C2C3=C(Nc4nnnn42)c2ccccc2OC3)cc1 (stereo not drawn)
Cc1cc(-c2nnc(SCC(=O)Nc3ccc(F)cc3)n2N)n[nH]1
CCOc1cccc(NC(=O)Cn2nc(-c3ccc4c(c3)OCCO4)ccc2=O)c1
O=C(COC(=O)/C=C/c1ccc(S(=O)(=O)N2CCCCCC2)cc1)NCc1ccccc1Cl
Cn1nc(C(F)(F)F)c2cc(NC(=O)OCC(C)(C)C)sc21
CCC1CCc2c(sc(NC(C)=O)c2C#N)C1 (stereo not drawn)
COc1ccc(-c2cc(C(=O)Nc3ccccc3O)c3ccccc3n2)cc1
Cc1cc(C)c2nc(-c3ccco3)cc(C(=O)O)c2c1

Reference: PubChem BioAssay AID463111 (Johns Hopkins Ion Channel Center, 2010)
